For assay [1], the system named is Mus musculus. As to the kind of experiment: compound was tested for maximum tolerated dose administarted iv (mg/kg). Format: functional. The gist of the method: (§1)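 BDF1 mice were implanted bilaterally sc on day 0 with 30–60-mg Panc03 tumor fragments. Intravenous chemotherapy began 3 days after implantation. The maximum tolerated dose was defined as the LD10 or less and was expressed in mg/kg.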

For assay [2], the species on record is Mus musculus. As to the kind of experiment: Tumor growth inhibition was measured as ratio of median tumor burden in the treatment group*100(T) / median tumor burden in the control group(C);g= not active signifies %T/C>42. Format: functional, organism-based. A digest of the protocol:
(§2)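 BDF1 mice implanted bilaterally sc with 30–60-mg Panc03 fragments on day 0. Dosing iv at the maximum tolerated dose (LD10 or less), starting 3 days after implantation. Tumor growth inhibition expressed as %T/C; %T/C > 42 counted as not active.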

Assay [3] concerns Mus musculus. The assay can be described thus: In vivo antitumor activity measured in mice against the Colon26/A murine solid tumors. Format: functional.
The subject of assay [4] is Mus musculus. As to the kind of experiment: In vivo antitumor activity measured in mice against the Colon38 murine solid tumors. It counts as functional.
The subject of assay [5] is Mus musculus. The assay can be described thus: In vivo antitumor activity measured in mice against the Colon51 murine solid tumors. It counts as functional.
Assay [6] deals with Mus musculus. As to the kind of experiment: In vivo antitumor activity measured in mice against the Mam16/C murine solid tumors. Format: functional.
Assay [7] deals with Mus musculus. As to the kind of experiment: In vivo antitumor activity measured in mice against the Panc 02 murine solid tumors. Format: functional.
Assay [8] is filed under the species Mus musculus. The assay can be described thus: The long term cures (LTC) value is the number of mice in a group with no palpable tumor. It counts as functional. The gist of the method:
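Panc03-bearing BDF1 mice (bilateral sc fragments) dosed iv at the maximum tolerated dose from day 3. Long-term cure is a mouse with no palpable tumor after at least 86 days, reported as cured mice over total mice per treatment group.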

The subject of assay [9] is Mus musculus. As to the kind of experiment: Maximum tolerated dose administarted iv (mg/kg) to mice. It counts as functional. The gist of the method:
as §1

The species named for assay [10] is Mus musculus. The assay can be described thus: compound was tested for murine tumor growth inhibition,T/C value ([…]/control) in mice. Format: functional. A digest of the protocol:
as §2

For twelve compounds, MTD, T/C and LTC results are on record in ChEMBL document CHEMBL1131098, “Synthesis and antitumor activity of 4-aminomethylthioxanthenone and 5-aminomethylbenzothiopyranoindazole derivatives” (J Med Chem, 1998).

Activity calls are given as the source filed them. Where only a bound is given, the exact number is not on record here.

`CCN(CC)CCNc1ccc(CNS(C)(=O)=O)c2sc3ccc(Br)cc3c(=O)c12`: the MTD (in general, the highest dose tested that stayed within the study's limit of toxicity) with Mus musculus [1] stood at 1281 mg/kg. The T/C (as a rule, the ratio of treated to control) in the assay listed under Mus musculus [2] was “inactive”.
For `COc1cccc2c1C(=O)c1c(O)c3c(c(O)c1C2=O)C[C@@](O)(C(=O)CO)C[C@@H]3O[C@H]1C[C@H](N)[C@H](O)[C@H](C)O1` [DOXORUBICIN], the T/C is listed as 7% in the assay on Mus musculus [3]; 0% in the assay on Mus musculus [4]; 21% in the assay with Mus musculus [5]; 0% with Mus musculus [6]; 35% in the assay with Mus musculus [7]. In addition, in the assay filed under Mus musculus [8], the LTC was determined as 0.2.
Compound `CCN(CC)CCN(C)c1ccc(CNC)c2sc3ccccc3c(=O)c12` displayed a maximal tolerated dose (MTD) in the assay on Mus musculus [9] of 1506 mg/kg. The T/C entry in the assay listed under Mus musculus [2] is “inactive”.
With `O=P1(N(CCCl)CCCl)NCCCO1` (configuration not stated) [CYCLOPHOSPHAMIDE ANHYDROUS], the T/C worked out at 8% in the assay with Mus musculus [3], 0% with Mus musculus [6] and 36% with Mus musculus [7].
On to `CCN(CC)CCNc1ccc(CN2C(=O)c3ccccc3C2=O)c2sc3ccccc3c(=O)c12`, for which, in the assay filed under Mus musculus [10], the T/C turned out to be 38%.
For `CCN(CC)CCNc1ccc(CN)c2sc3ccc(Br)cc3c(=O)c12`, the MTD in the assay with Mus musculus [1] worked out at 967 mg/kg. In the assay filed under Mus musculus [2], the T/C result is “inactive”.
On to `CCN(CC)CCNc1ccc(CNS(=O)(=O)c2ccc(F)cc2)c2sc3ccccc3c(=O)c12`, for which the MTD in the assay on Mus musculus [9] was more than 1597 mg/kg. In addition, the T/C entry in the assay listed under Mus musculus [2] was “inactive”.
On the same counts, the results for `CCN(CC)CCNc1ccc(CNc2ccccc2)c2sc3ccccc3c(=O)c12` are 674 mg/kg and “inactive”.
On the same counts, the results for `CCN(CC)CCNc1ccc(CN2C(=O)c3ccccc3S2(=O)=O)c2sc3ccccc3c(=O)c12` are 740 mg/kg and “inactive”.
On the same counts, the results for `CCN(CC)CCNc1ccc(CNS(=O)(=O)c2ccc(Cl)cc2)c2sc3ccccc3c(=O)c12` are more than 1500 mg/kg and “inactive”.
With `CCN(CC)CCNc1ccc(CNS(C)(=O)=O)c2sc3ccccc3c(=O)c12`, the T/C with Mus musculus [3] was 29%; with Mus musculus [4] it was 0%; with Mus musculus [5], 14%; in the assay with Mus musculus [6], 6%; in the assay on Mus musculus [7], 23%. In the assay listed under Mus musculus [8], this compound yielded an LTC of 0.6.
In the case of `CCN(CC)CCNc1ccc(CNC)c2sc3ccc(Br)cc3c(=O)c12`, the MTD in the assay with Mus musculus [1] is 345 mg/kg. Also, the T/C result in the assay filed under Mus musculus [2] is “inactive”.
